Assay results from ChEMBL document CHEMBL1135280, “Synthesis and pharmacological evaluation of 6-piperidino- and 6-piperazinoalkyl-2(3H)-benzothiazolones as mixed sigma/5-HT(1A) ligands” (Bioorg Med Chem Lett, 2002).

Legend:
Histamine H1 receptor = Histamine H1 receptor (Rattus norvegicus, UniProt P31390); assay: Displacement of [3H]- pyrilamine from rat brain membrane Histamine H1 receptor
D(2) dopamine receptor = D(2) dopamine receptor (Rattus norvegicus, UniProt P61169); assay: Displacement of [3H]- raclopride from rat striatum Dopamine receptor D2
Sequence of D(2) dopamine receptor (P61169 whole entry): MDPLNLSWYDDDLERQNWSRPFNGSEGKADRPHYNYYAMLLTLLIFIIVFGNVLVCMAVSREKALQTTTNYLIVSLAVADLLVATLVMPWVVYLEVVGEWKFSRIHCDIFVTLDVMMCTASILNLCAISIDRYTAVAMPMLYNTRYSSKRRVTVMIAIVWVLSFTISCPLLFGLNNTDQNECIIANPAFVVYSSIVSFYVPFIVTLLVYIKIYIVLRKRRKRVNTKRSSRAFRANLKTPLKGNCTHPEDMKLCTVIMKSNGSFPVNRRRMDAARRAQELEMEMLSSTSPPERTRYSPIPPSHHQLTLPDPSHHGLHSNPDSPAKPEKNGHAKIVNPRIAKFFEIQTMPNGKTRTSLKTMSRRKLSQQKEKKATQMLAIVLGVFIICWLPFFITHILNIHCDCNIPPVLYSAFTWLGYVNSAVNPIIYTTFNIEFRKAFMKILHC

[1] = target: T1, 5-hydroxytryptamine receptor 1A (Rattus norvegicus, UniProt P19327); assay: Displacement of […] membrane 5-hydroxytryptamine 1A receptor
T1 sequence (P19327 whole entry): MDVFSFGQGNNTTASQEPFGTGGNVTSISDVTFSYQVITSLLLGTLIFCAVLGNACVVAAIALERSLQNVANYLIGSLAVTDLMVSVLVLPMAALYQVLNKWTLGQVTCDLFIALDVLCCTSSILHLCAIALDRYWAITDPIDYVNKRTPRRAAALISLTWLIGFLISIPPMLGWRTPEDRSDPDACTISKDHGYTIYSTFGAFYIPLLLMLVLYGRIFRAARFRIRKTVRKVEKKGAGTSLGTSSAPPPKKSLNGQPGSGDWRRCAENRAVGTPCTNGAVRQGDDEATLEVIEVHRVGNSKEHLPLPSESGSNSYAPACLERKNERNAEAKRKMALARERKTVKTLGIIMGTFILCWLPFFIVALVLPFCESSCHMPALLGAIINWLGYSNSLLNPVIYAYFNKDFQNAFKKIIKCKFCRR
Method in brief: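 Radioligand displacement on rat brain membranes, run by an external laboratory. [3H]prazosin and [3H]ketanserin were used with cortex, and [3H]-8-OH-DPAT with hippocampus.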

[2] = Binding affinity ratio towards sigma receptor compared to the 5-hydroxytryptamine 1A receptor
[3] = target: T2, Sigma non-opioid intracellular receptor 1 (Homo sapiens, UniProt Q99720); assay: In vitro binding affinity for Sigma opioid receptor by displacement of [3H]DTG
T2 sequence (Q99720 whole entry): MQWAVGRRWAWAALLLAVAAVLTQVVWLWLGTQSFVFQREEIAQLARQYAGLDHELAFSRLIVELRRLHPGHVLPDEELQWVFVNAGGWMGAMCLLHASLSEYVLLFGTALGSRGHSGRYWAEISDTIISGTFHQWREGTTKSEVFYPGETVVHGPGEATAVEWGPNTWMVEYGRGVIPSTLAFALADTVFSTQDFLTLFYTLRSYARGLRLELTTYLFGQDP

[4] = target: T3, Muscarinic acetylcholine receptor M1 (Rattus norvegicus, UniProt P08482); assay: In vitro binding affinity towards Muscarinic acetylcholine receptor M1 by displacing [3H]- telenzepine from rat brain membrane
T3 sequence (P08482 whole entry): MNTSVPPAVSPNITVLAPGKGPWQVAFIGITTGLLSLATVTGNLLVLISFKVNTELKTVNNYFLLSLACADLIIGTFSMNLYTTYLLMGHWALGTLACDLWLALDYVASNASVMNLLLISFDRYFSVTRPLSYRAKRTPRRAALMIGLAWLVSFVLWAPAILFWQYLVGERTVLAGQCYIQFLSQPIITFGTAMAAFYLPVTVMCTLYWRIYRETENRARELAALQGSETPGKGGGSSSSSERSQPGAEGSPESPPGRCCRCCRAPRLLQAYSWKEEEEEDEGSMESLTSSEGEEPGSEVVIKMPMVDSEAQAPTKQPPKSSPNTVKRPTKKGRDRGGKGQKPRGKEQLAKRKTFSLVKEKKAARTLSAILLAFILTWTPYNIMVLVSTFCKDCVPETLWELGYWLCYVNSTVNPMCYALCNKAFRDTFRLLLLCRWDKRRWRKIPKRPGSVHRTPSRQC

Rattus norvegicus = organism: Rattus norvegicus; assay: In vitro binding affinity ratio between Sigma opioid receptor and 5-hydroxytryptamine 1A receptor
[5] = target: T2, Sigma non-opioid intracellular receptor 1; assay: Binding affinity ratio between Sigma opioid receptor type 1 and Sigma opioid receptor type 2
Method in brief: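 Selectivity ratio of σ1 to σ2 affinity, determined only for compounds with high affinity at sigma sites. σ1 affinity was measured with (+)-pentazocine and σ2 affinity with DTG as radioligands.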

[6] = target: T2, Sigma non-opioid intracellular receptor 1; assay: In vitro binding affinity towards Sigma opioid receptor type 1 by using [3H]- (+)-pentazocine as radioligand
[7] = target: T3, Muscarinic acetylcholine receptor M1; assay: In vitro binding affinity towards Muscarinic acetylcholine receptor M1 by displacing [3H]- telenzepine from rat brain membrane
Sigma 2 receptor = assay: In vitro binding affinity towards Sigma opioid receptor type 2 by using [3H]- DTG in the presence of 1 uM (+)- pentazocine

Sequence of Histamine H1 receptor (P31390 whole entry): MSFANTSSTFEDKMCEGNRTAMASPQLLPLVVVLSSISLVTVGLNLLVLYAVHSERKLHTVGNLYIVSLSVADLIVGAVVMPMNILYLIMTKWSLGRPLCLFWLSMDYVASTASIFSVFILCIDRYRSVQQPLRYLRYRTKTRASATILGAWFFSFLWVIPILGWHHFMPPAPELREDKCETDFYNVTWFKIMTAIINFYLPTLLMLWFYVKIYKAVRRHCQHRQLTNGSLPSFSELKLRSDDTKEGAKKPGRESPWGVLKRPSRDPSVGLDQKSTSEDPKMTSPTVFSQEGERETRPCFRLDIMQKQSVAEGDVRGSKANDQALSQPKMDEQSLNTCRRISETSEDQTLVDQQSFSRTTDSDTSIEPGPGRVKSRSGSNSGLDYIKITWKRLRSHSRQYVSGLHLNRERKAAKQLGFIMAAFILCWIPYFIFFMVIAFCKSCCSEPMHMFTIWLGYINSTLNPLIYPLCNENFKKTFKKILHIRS

Ki (Histamine H1 receptor) [nM] | Ki (D(2) dopamine receptor) [nM] | Ki [1] [nM] | Ratio [2] | Ki [3] [nM] | Ki [4] [nM] | Ratio (Rattus norvegicus) | Ratio [5] | Ki [6] [nM] | Ki [7] [nM] | Ki (Sigma 2 receptor) [nM] | Structure (SMILES)
6000 | 30 | 10 | 0.3 | 3 | – | – | – | – | – | – | Cn1c(=O)sc2cc(CCCCN3CCC(c4ccccc4)CC3)ccc21
10 | 100 | 100 | 0.08 | 8 | – | – | – | – | – | – | Cn1c(=O)sc2cc(CCN3CCN(Cc4ccc(Cl)cc4Cl)CC3)ccc21
7 | > 10000 | 30 | 0.1 | 3 | 500 | – | – | – | – | – | Cn1c(=O)sc2cc(CCN3CCN(Cc4ccccc4)CC3)ccc21
9 | 100 | 300 | – | 2 | 500 | 0.006 | 70 | 139 | – | – | Cn1c(=O)sc2cc(CCCCN3CCN(Cc4ccc(Cl)c(Cl)c4)CC3)ccc21
< 100 | 100 | 200 | 0.04 | 9 | < 10000 | – | – | – | – | – | Cn1c(=O)sc2cc(CCCCN3CCN(Cc4ccc(Cl)cc4Cl)CC3)ccc21
3 | > 100 | 4 | 1.25 | 5 | 100 | – | – | – | – | – | Cn1c(=O)sc2cc(CCN3CCC(Cc4ccccc4)CC3)ccc21
9 | 100 | 30 | 0.17 | 5 | – | – | – | – | 200 | – | Cn1c(=O)sc2cc(CCCCN3CCC(Cc4ccccc4)CC3)ccc21
20000 | > 10000 | > 10000 | < 0.2 | 2000 | > 10000 | – | – | – | – | – | C[C@@H]1CN(CCc2ccc3c(c2)sc(=O)n3C)C[C@H](C)N1
40 | 200 | 30 | 0.17 | 5 | 1000 | – | – | – | – | – | Cn1c(=O)sc2cc(CCN3CCN(Cc4ccc(Cl)c(Cl)c4)CC3)ccc21
< 100 | 10000 | 40 | – | 2 | 10000 | – | – | 37.2 | – | 2 | Cn1c(=O)sc2cc(CCCCN3CCN(Cc4ccccc4)CC3)ccc21
20 | 1000 | 4 | – | 2 | 1000 | 0.5 | 10 | 20 | – | – | Cn1c(=O)sc2cc(CCN3CCC(c4ccccc4)CC3)ccc21
> 100000 | > 100000 | > 100000 | < 0.001 | 100 | > 100000 | – | – | – | – | – | C[C@@H]1CN(CCCCc2ccc3c(c2)sc(=O)n3C)C[C@H](C)N1
